According to the RNAGym collection of RNA variant scans (doi:10.1126/science.aae0568):
This sample holds only a part of the variants without activity.

B1: tRNA (parent)
chain: GUUCCGUUGGCGUAAUGGUAACGCGUCUCCCUCCUAAGGAGAAGACUGCGGGUUCGAGUCCCGUACGGAACG

Variants of: B1
Assay: yeast fitness relative to wild type (ratio to wild type); higher = fitter; tRNA-Arg(CCU), competitive growth, 37 C, YPD
Procedure, shortened: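 Genotype frequency changes were the basis for Darwinian fitness relative to wild type. The frequencies came from 100-nucleotide paired-end sequencing of gene amplicons from the start population and each end population of pooled yeast strains with tRNA-Arg(CCU) gene variants at the native locus. Competition ran in YPD at 37°C for 24 hours in six replicates, genotypes needed ≥ 100 starting reads, and estimates < 0.5 were set to 0.5.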

U13A C31A G44A A57G A65C A70U and U13C A14G G56C cannot be ordered by yeast fitness: ≤ 0.5 for the first, ≤ 0.5 for the second.

Going from U13A C31G C46G A69U to U13A C30A A69C, the yeast fitness rises from 0.624 to 0.656.

U13C C22A C29U and U13C C34G C62U cannot be ordered by yeast fitness: ≤ 0.5 for the first, ≤ 0.5 for the second.

First: U13A G18C U26A
Second: U13C A40U A69U
The yeast fitness of the first is lower: ≤ 0.5 for the first, 0.793 for the second.

Compared with U13C C27U A69U, U13A G56A C61G A70G is lower in yeast fitness: 0.648 for the first, ≤ 0.5 for the second.

Compared with U13C A45G C61G, U13C A45G is higher in yeast fitness: ≤ 0.5 for the first, 0.916 for the second.

Going from U13C A14C C34U G38C G51A A57C C66U to U13A G68C, the yeast fitness rises from ≤ 0.5 to 0.762.

Going from U13A G68A to U13A U28C G41A G44A, the yeast fitness falls from 0.864 to ≤ 0.5.

Compared with U13C C24G C60G, U13C C24G C61A is higher in yeast fitness: ≤ 0.5 for the first, 0.54 for the second.

Compared with U13C A36U C62G A65G, U13C A20C A43G is higher in yeast fitness: 0.671 for the first, 0.684 for the second.

Going from U13A U54C C62U to U13A C61U A65G, the yeast fitness rises from 0.679 to 0.71.

Going from U13A C33G to U13C A14C U64C A65C, the yeast fitness falls from 0.741 to ≤ 0.5.

Compared with U13C C55G C61G C66U, U13A C27U G44C is higher in yeast fitness: ≤ 0.5 for the first, 0.637 for the second.

Compared with U13A U16A C31G C33U G38C G58C C66G, U13A C29U A42U is higher in yeast fitness: ≤ 0.5 for the first, 0.568 for the second.

Compared with U13A U16C C34A, U13A C27U C62U is higher in yeast fitness: ≤ 0.5 for the first, 0.786 for the second.

Going from U13A C27G U28A A65U A70U to U13A U28C C33G G38A U64G, the yeast fitness falls from 0.543 to ≤ 0.5.

Compared with U13A G23C C27G, U13C C49G C62U is higher in yeast fitness: 0.504 for the first, 0.533 for the second.

U13C A40G C62G and U13A G18C C27U A65G cannot be ordered by yeast fitness: ≤ 0.5 for the first, ≤ 0.5 for the second.

Going from U13A C29G A42C C62G to U13C C61G, the yeast fitness rises from ≤ 0.5 to 0.609.

U13C A36U G51C and U13C C22U G38C cannot be ordered by yeast fitness: ≤ 0.5 for the first, ≤ 0.5 for the second.

Compared with U13A U28C A69C, U13C A14C C60U C62U U64A is lower in yeast fitness: 0.76 for the first, ≤ 0.5 for the second.

Compared with U13C C55A A69U, U13C C29G A36U G41C A45C C49U U54C C61U is lower in yeast fitness: 0.624 for the first, ≤ 0.5 for the second.

Compared with U13C C31U G41C C61U, U13A C30A is higher in yeast fitness: 0.53 for the first, 1.11 for the second.

Going from U13C A37C to U13C A37G, the yeast fitness falls from 0.713 to 0.694.

First: U13A G25C A45G A57G
Second: U13C C60A A70G
The yeast fitness of the first is lower: ≤ 0.5 for the first, 0.588 for the second.

Compared with U13C C24U U53A C66U, U13C A20G C46U is higher in yeast fitness: ≤ 0.5 for the first, 0.66 for the second.

First: U13C C33A A36U
Second: U13A U64C
The yeast fitness of the first is lower: ≤ 0.5 for the first, 0.922 for the second.

Compared with U13A U64A, U13C C29A G51C is lower in yeast fitness: 0.832 for the first, 0.624 for the second.

U13A C30U C55G G58C G63C C66U and U13C C31U A57G C60U U64A C66A A69C cannot be ordered by yeast fitness: ≤ 0.5 for the first, ≤ 0.5 for the second.

Going from U13A C66A to U13A G67A, the yeast fitness rises from 0.619 to 0.9.

Going from U13A G67U to U13A G18C C27U U54C A57U, the yeast fitness falls from 0.727 to 0.561.

U13C C31G C33G and U13C C31G C33A C66A cannot be ordered by yeast fitness: ≤ 0.5 for the first, ≤ 0.5 for the second.

Compared with U13A C46A G48C, U13A C33U A45C C46G A69U is lower in yeast fitness: 1.08 for the first, 0.579 for the second.

First: U13C C49G
Second: U13C C49U
The yeast fitness of the first is lower: 0.896 for the first, 1.01 for the second.

First: U13A C33A A36U
Second: U13C A45C G50U
The yeast fitness of the first is higher: 0.544 for the first, ≤ 0.5 for the second.

U13A C55U G58A U59C C62U and U13C A14G C24G cannot be ordered by yeast fitness: ≤ 0.5 for the first, ≤ 0.5 for the second.

U13C A15U C46A A65C and U13C A15C C46G cannot be ordered by yeast fitness: ≤ 0.5 for the first, ≤ 0.5 for the second.

Compared with U13C A40U, U13C A14U C46U G48A C55U G68U is lower in yeast fitness: 1.03 for the first, ≤ 0.5 for the second.

U13A C33G C55A and U13A C30U G38C C49A cannot be ordered by yeast fitness: ≤ 0.5 for the first, ≤ 0.5 for the second.

Going from U13A G58C to U13A C55U A70C, the yeast fitness falls from 0.853 to 0.571.

First: U13A U19G C49U
Second: U13A G23C C24G A70G
The yeast fitness of the first is higher: 0.625 for the first, ≤ 0.5 for the second.

Compared with U13A C55U, U13A G18C A36G G41C A65C is lower in yeast fitness: 0.626 for the first, 0.544 for the second.

Compared with U13A C30G C61U G68A, U13A U16A U54A is higher in yeast fitness: ≤ 0.5 for the first, 0.505 for the second.

Compared with U13C C33G G56C, U13A U47A C60A is higher in yeast fitness: ≤ 0.5 for the first, 0.58 for the second.

Going from U13C A21G U28C C31G to U13A G41A U64C A70G, the yeast fitness falls from 0.539 to ≤ 0.5.

Compared with U13C C24G G38C, U13A U35A is lower in yeast fitness: 0.592 for the first, 0.561 for the second.

Going from U13A U35G to U13A C46A, the yeast fitness rises from 0.688 to 0.979.

First: U13A C46A A69C
Second: U13C A15U U16A U19A C34U G67A G68C
The yeast fitness of the first is higher: 0.722 for the first, ≤ 0.5 for the second.

U13C C29U C31U U54G A65U G67A and U13C A42G C61G cannot be ordered by yeast fitness: ≤ 0.5 for the first, ≤ 0.5 for the second.

Compared with U13A C30G U54C, U13A U32C A69U is higher in yeast fitness: ≤ 0.5 for the first, 0.995 for the second.

Compared with U13A C34G U54A, U13C C29G A36G G41A G48C is lower in yeast fitness: 0.609 for the first, ≤ 0.5 for the second.

U13C C22A C24A and U13A G23C U32G C49U A69U cannot be ordered by yeast fitness: ≤ 0.5 for the first, ≤ 0.5 for the second.

First: U13C C34G C55A
Second: U13A U28C A45U
The yeast fitness of the first is lower: ≤ 0.5 for the first, 0.702 for the second.

Compared with U13C A42C, U13C A42U is lower in yeast fitness: 0.932 for the first, 0.923 for the second.

Going from U13C C27U C55A A69U to U13A C60U A69U, the yeast fitness rises from ≤ 0.5 to 0.62.

Going from U13C C31U G58C C61A A69U to U13A G41A A45C, the yeast fitness rises from ≤ 0.5 to 0.552.

Going from U13C A15G C30A C62G to U13C C27A, the yeast fitness rises from ≤ 0.5 to 0.963.

Compared with U13C C22U G39C, U13A C61A C62U C66U is lower in yeast fitness: 0.512 for the first, ≤ 0.5 for the second.

Compared with U13A C60U, U13C A43G is higher in yeast fitness: 0.699 for the first, 0.984 for the second.

Going from U13C A20G U54C to U13C A20U C62U, the yeast fitness rises from ≤ 0.5 to 0.731.

Compared with U13A G39A A45G U54A, U13C C46U G48A is higher in yeast fitness: ≤ 0.5 for the first, 0.732 for the second.

U13C A20G A37G G58A and U13C C34G G67A cannot be ordered by yeast fitness: ≤ 0.5 for the first, ≤ 0.5 for the second.

Going from U13A G50U to U13A G23C A70C, the yeast fitness falls from 0.838 to 0.667.

First: U13C A69C
Second: U13C C55U A65U
The yeast fitness of the first is higher: 0.995 for the first, ≤ 0.5 for the second.

First: U13C C31U C34U A40G U47A
Second: U13C A57C
The yeast fitness of the first is lower: ≤ 0.5 for the first, 0.67 for the second.

Going from U13A G23C to U13A G23A, the yeast fitness rises from 0.57 to 0.659.

Compared with U13A U28C G58C A69U, U13C A43U C49U is higher in yeast fitness: 0.7 for the first, 0.716 for the second.

Compared with U13A C34U, U13A C31A A42G G67A A69U is lower in yeast fitness: 0.58 for the first, ≤ 0.5 for the second.

Going from U13A C34U A40U A65C to U13A U54A, the yeast fitness rises from ≤ 0.5 to 0.622.

Going from U13C A21G C31G to U13A C31G C34A, the yeast fitness falls from 0.754 to 0.624.

U13A C27U A57G C66U and U13C C49G U53C A57C cannot be ordered by yeast fitness: ≤ 0.5 for the first, ≤ 0.5 for the second.

Going from U13A U54C C55U C62U G68C to U13A U35A A40U G41A A42C, the yeast fitness falls from 0.686 to ≤ 0.5.

U13C A20G C49U C66U A70C and U13C C22U A45U G48A C55A cannot be ordered by yeast fitness: ≤ 0.5 for the first, ≤ 0.5 for the second.

Compared with U13A G48A G67C, U13A G39C is higher in yeast fitness: 0.608 for the first, 0.779 for the second.

Going from U13A G25A to U13C C27U A37C, the yeast fitness falls from 1.01 to ≤ 0.5.

Compared with U13C A14G C31U, U13A U26G C30G C49G is lower in yeast fitness: 0.824 for the first, 0.501 for the second.

First: U13A U28A U47G C62U A65U
Second: U13C C22U C27U A37C
The yeast fitness of the first is lower: ≤ 0.5 for the first, 0.563 for the second.

U13A C34G C61U and U13C C55A A65U cannot be ordered by yeast fitness: ≤ 0.5 for the first, ≤ 0.5 for the second.

Compared with U13A C27U C66U, U13A C31G C33U A37C A65U is lower in yeast fitness: 0.787 for the first, ≤ 0.5 for the second.

Compared with U13A G41C A42G G67A, U13A U28A is higher in yeast fitness: ≤ 0.5 for the first, 0.772 for the second.

Compared with U13A U32A C62U G63A, U13C C62A is higher in yeast fitness: ≤ 0.5 for the first, 0.68 for the second.

Compared with U13C C62U, U13A G44C is lower in yeast fitness: 1.01 for the first, 0.94 for the second.

Going from U13C A40U A57G to U13A C27G U32C A45G U64A, the yeast fitness falls from 0.688 to ≤ 0.5.

In the case of U13A C33U A42G G52C A65G, the yeast fitness is reported as ≤ 0.5.
